# Assay outcomes (PubChem BioAssay)
# Cl transport mod: KCC2 cotransporter modulators, thallium flux, primary screen, cell-based, HEK293 KCC2, FluoZin-2 fluorescence, MLSMR; KCC2 cells, thallium flux FluoZin-2 fluorescence; B-score of Tl+ flux slope (higher = more flux/activation; lower = inhibition) at 10 µM; 2.2% of 190,000 active; Solute carrier family 12 member 5 (Homo sapiens), Q9H2X9;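 active = thallium flux slope and its plate-corrected score both differing from the plate sample mean at a set confidence after two filtering rounds, in either direction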;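 note: slope of fluorescence scaled to starting intensity during 10 to 20 s after thallium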
# NPY-Y1 PAM-ag: NPY-Y1 receptor potentiators or agonists, primary screen, cell-based. activation, % at 3.6 µM. NPY-Y1 expressing cells, potentiator/agonist activation. AID 1304, 2008. 0.37% of 220,000 active; in the data active = activation above about 33%, passing the limit was not always enough;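 note: cells stimulated with NPY at EC10 then isoproterenol at EC100; 0% = low agonist plus stimulus and 100% = saturating agonist plus stimulus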
# NPY-Y2 PAM-ag: NPY-Y2 potentiators or agonists, primary screen, cell-based; Neuropeptide Y receptor type 2 (Homo sapiens), P49146; cells expressing NPY-Y2, potentiator/agonist read-out; activation, % at 3.6 µM; 0.45% of 220,000 active; AID 1359, 2008; in the data active = activation above about 27%;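 note: cells stimulated with NPY near EC25 plus isoproterenol at EC100; 0% = vehicle plus submaximal agonist and 100% = vehicle plus saturating agonist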
# Target sequence (P49146 whole entry, looked up): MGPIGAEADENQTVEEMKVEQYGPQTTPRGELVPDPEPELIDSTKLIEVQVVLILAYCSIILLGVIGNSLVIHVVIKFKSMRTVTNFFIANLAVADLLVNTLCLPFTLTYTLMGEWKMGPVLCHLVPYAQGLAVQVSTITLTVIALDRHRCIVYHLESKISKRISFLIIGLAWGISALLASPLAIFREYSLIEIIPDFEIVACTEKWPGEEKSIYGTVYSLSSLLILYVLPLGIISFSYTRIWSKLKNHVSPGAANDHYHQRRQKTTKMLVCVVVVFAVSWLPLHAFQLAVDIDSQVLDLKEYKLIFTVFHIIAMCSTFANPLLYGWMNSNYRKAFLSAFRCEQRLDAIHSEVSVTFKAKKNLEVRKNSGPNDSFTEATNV
# NPY Y2 blocker: NPY-Y2 receptor antagonists, primary screen, cell-based | NPY-Y2 expressing cells, antagonist mode | inhibition, % at 2.7 µM | 0.99% of 140,000 active; in the data active = inhibition above about 17%;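 note: 0% = vehicle with agonist challenge and 100% = reference antagonist with challenge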
# Furin inhibitor: human furin inhibitors, primary screen, biochemical, fluorescence intensity | 0.061% of 220,000 active | AID 463115, 2010 | inhibition, % at 20 µM or 30 µM | P09958 | purified furin, fluorogenic substrate cleavage; in the data active = inhibition above about 25%
# NPY Y1 blocker: NPY-Y1 receptor antagonists, primary screen, cell-based. Neuropeptide Y receptor type 1 (Homo sapiens), P25929. HEK293-CNG Y1 cells, membrane potential fluorescence; NPY at EC95, then isoproterenol. inhibition, % at 3.6 µM. 1% of 200,000 active. AID 1040, 2008;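 active = inhibition above the campaign mean inhibition of all tested compounds plus 3 SD, cut at about 20% in these data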;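 note: 0% = DMSO wells given NPY plus isoproterenol and 100% = isoproterenol alone without NPY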
#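 System: HEK293 cells with Y1 receptor plus CNG channel / Probe or stimulus: NPY 25 nM then isoproterenol 1 µM plus Ro 20-1724 25 µM / Compound: one concentration, 3.6 µM, in 0.4% DMSO / Schedule: compound incubation 1 h at room temperature, readout 45 min post-stimulation / Measured by: membrane potential fluorescence / Read-out: % inhibition of NPY effect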
# NPY-Y1 pot conf: NPY-Y1 potentiators or agonists, confirmation, cell-based; shares compounds with NPY-Y1 PAM-ag; cell-based NPY-Y1 potentiator/agonist assay; activation, % at 3.6 µM; 20% of 280 active; in the data active = activation above about 45%;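 note: cells challenged with NPY at its EC10 plus isoproterenol stimulus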
# NPY-Y2 counter: NPY-Y2 potentiators or agonists, counter-screen for NPY-Y1 potentiator project, cell-based, fluorescence; activation, % at 3.6 µM; 20% of 280 active; shares compounds with NPY-Y1 PAM-ag; HEK293-CNG cells, membrane-potential fluorescence (FLIPR), 1536-well; in the data active = activation above about 33%
# NPY-Y1 agonist: NPY-Y1 direct agonists without NPY, confirmation, counter-screen for NPY-Y1 potentiator project, cell-based, fluorescence | shares compounds with NPY-Y1 PAM-ag | HEK293 Y1-CNGC, membrane potential fluorescence, agonist mode | activation, % at 3.6 µM | 50% of 280 active | AID 1697, 2009;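 active = percent activation above the mean of DMSO-only control wells plus 3 SD of those wells, cut at about 18% in these data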;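 note: cells challenged with isoproterenol plus Ro 20-1724 with no NPY in test wells; Y1 agonism lowers isoproterenol-driven cAMP and reduces probe fluorescence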
# NPY-Y2 ag: NPY-Y2 direct agonists without NPY, counter-screen for NPY-Y1 potentiator project, cell-based, fluorescence | shares compounds with NPY-Y1 PAM-ag | HEK293 Y2-CNGC, membrane potential fluorescence, agonist mode | activation, % at 3.6 µM | 67% of 280 active;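 active = activation above the solvent-only control wells' mean plus 3 SD, cut at about 11% in these data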;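 note: 0% = DMSO with isoproterenol and 100% = 40 nM NPY maximal response; agonism lowers cAMP so well fluorescence drops in active wells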
# CNGC counter: CNGC cAMP sensor activity inhibitors, counter-screen for NPY-Y1 potentiator/agonist project, cell-based, HEK293-CNG parental, membrane potential fluorescence, Y1 set; shares compounds with NPY-Y1 PAM-ag; isoproterenol cAMP; 42% of 280 active; AID 1704, 2009; inhibition, % at 3.6 µM;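 active = inhibition above the mean of stimulated solvent-only control wells plus 3 SD, cut at about 22% in these data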;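 note: 0% = isoproterenol-stimulated DMSO wells and 100% = unstimulated DMSO wells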
# Starred values were filed as active, the others as inactive; nt = not tested or not shown. A selection: hits, their analogues and other compounds. The true share with any hit is near 3.7%.
SMILES,Cl transport mod,NPY-Y1 PAM-ag,NPY-Y2 PAM-ag,NPY Y2 blocker,Furin inhibitor,NPY Y1 blocker,NPY-Y1 pot conf,NPY-Y2 counter,NPY-Y1 agonist,NPY-Y2 ag,CNGC counter
O=C(Nc1nc2ccc(Cl)cc2s1)c1ccc(Br)o1,1.1,22,1,-3,-10,-3,nt,nt,nt,nt,nt
CC1CCC(C(C)C)C(OCC(O)CNC(C)c2ccccc2)C1 (stereo unspecified),0.98,43*,17,nt,-10,7,32,39*,45*,42*,14
CC1c2[nH]c3ccccc3c2CCN1C(=O)Nc1ccccc1 (stereo unspecified),-0.28,47*,9,-1,7,-8,5,5,6,0,6
Cc1cccc(N2C(=S)NC3c4cc(Cl)ccc4OC2(C)C3C(=O)N(C)C)c1 (stereo unspecified),-0.19,42*,14,nt,-35,-4,59*,32,44*,33*,47*
Cn1nc(C(F)(F)F)c(-c2ccc(F)cc2)c1NC(=O)c1ccco1,-0.15,6,-1,nt,-13,nt,nt,nt,nt,nt,nt
COC(=O)CSc1nc2ccc(N)cc2s1,0.28,45*,21,nt,-16,-5,92*,67*,71*,64*,85*
CC(=O)CSc1nc2ccccc2s1,1.3,18,-5,0,-9,0,nt,nt,nt,nt,nt
CCN(CC)S(=O)(=O)c1ccc(NC(=O)c2cccs2)cc1,-0.97,86*,-17,nt,-18,1,-6,-2,-8,3,6
N#Cc1cc2c(nc1SCc1ccccc1)CCCCC2,0.29,-6,-28,7,-34,9,nt,nt,nt,nt,nt
CCc1nnc(NC(=O)CSc2nccn2-c2cc(C)cc(C)c2)s1,0.28,-1,-7,0,-16,4,nt,nt,nt,nt,nt
COc1cccc(C(=O)NC(=O)Nc2cc(C)[nH]n2)c1,0.3,76*,-11,nt,-34,nt,-6,-5,-4,4,-2
O=C(O)/C=C/c1ccc(S(=O)(=O)NCc2ccco2)cc1,0.79,64*,-10,nt,-8,2,4,-3,-10,-8,-2
CCOC(=O)C(Cc1ccccc1)C(=O)Nc1ccc(N(CC)CC)cc1 (stereo unspecified),-0.05,46*,8,2,-22,0,50*,23,31*,19*,14
O=C1CCC(c2ccccc2)=NN1,0.33,6,-16,nt,-28,-3,nt,nt,nt,nt,nt
Cc1[nH]c2ccccc2c1C(=O)CN1C(=O)NC(C)(c2ccc(Cl)cc2Cl)C1=O (stereo unspecified),-0.14,56*,28,-5,-24,-1,44,32,32*,18*,27*
CC(C)(C)NC(=O)c1ccc2nsnc2c1,0.82,-5,5,3,-40,2,nt,nt,nt,nt,nt
Cc1onc(-c2ccccc2)c1C(=O)N/N=C/c1cc(Br)c(Br)o1,2.7,11,6,1,-11,2,nt,nt,nt,nt,nt
Oc1ccccc1Cn1c(-c2ccccc2O)nc2ccccc21,1.2,39*,31,-7,-5,-12,32,25,27*,26*,20
COc1ccccc1N1CCN(CC(O)COc2ccc3c(c2)OCO3)CC1 (stereo unspecified),0.2,-8,-8,nt,-32,0,nt,nt,nt,nt,nt
CCN(CC)CCN(C(=O)Cn1nnc(-c2ccc(OC)c(OC)c2)n1)C(C(=O)NC1CCCC1)c1ccc(F)cc1 (stereo unspecified),0.39,-30,-20,12,-15,16,nt,nt,nt,nt,nt
O=C(CN1C(=O)NC(c2ccccc2)(c2ccccc2)C1=O)c1c[nH]c2ccccc12,0.47,40*,28,nt,-23,-8,36,28,34*,21*,29*
CCOC(=O)C1CCN(C2=C(NS(=O)(=O)c3ccc(Cl)cc3)C(=O)c3ccccc3C2=O)CC1,0,55*,35,nt,-16,nt,72*,57*,70*,65*,57*
Cc1ccc(CSc2ncnc3c2cnn3-c2ccccc2)cc1,1.1,4,9,5,-28,0,nt,nt,nt,nt,nt
COc1ccc(CNC(=O)c2c(O)c3cccc4c3n(c2=O)CCC4)cc1OC,-0.087,35*,-16,2,-22,1,-8,0,-3,3,-1
COCCCNCC(O)COc1ccccc1F (stereo unspecified),0.01,49*,26,nt,-33,-1,30,25,31*,27*,4
SMILES,Cl transport mod,NPY-Y1 PAM-ag,NPY-Y2 PAM-ag,NPY Y2 blocker,Furin inhibitor,NPY Y1 blocker,NPY-Y1 pot conf,NPY-Y2 counter,NPY-Y1 agonist,NPY-Y2 ag,CNGC counter
Cc1cc(=O)[nH]c(SCC(=O)Nc2ccc(C(=O)O)cc2)n1,-0.099,-1,-18,3,-14,5,nt,nt,nt,nt,nt
CN(Cc1ccccc1)c1nc(-c2cccc([N+](=O)[O-])c2)nc2ccccc12,-0.65,-16,2,-2,-5,0,nt,nt,nt,nt,nt
Cc1cc(C(=O)Cn2nc(C(=O)O)c3ccccc3c2=O)c(C)n1-c1cccc(C(F)(F)F)c1,-1.8,-19,-20,nt,-8,nt,nt,nt,nt,nt,nt
COc1ccc(N2CS(=O)CC2=O)cc1 (stereo unspecified),1,-5,3,nt,-11,-1,nt,nt,nt,nt,nt
COC(=O)COc1ccc(/C=C2/NC(=O)N(CC(=O)OC)C2=O)cc1,-0.19,49*,9,nt,-4,-2,118*,90*,103*,89*,96*
CC(=O)c1cccc(N(C(=O)CNC(=O)c2ccco2)C(C(=O)NCc2ccco2)c2ccccc2)c1 (stereo unspecified),1,12,1,nt,-25,-10,nt,nt,nt,nt,nt
